Laboratory results: ChEMBL document CHEMBL1932986, “Synthesis and in vitro antimycobacterial activity of compounds derived from (R)- and (S)-2-amino-1-butanol - The crucial role of the configuration” (Eur J Med Chem, 2012)
Values after ≈ are worked out from the molar mass of the structure shown. Active and inactive are the calls of the source. The rule behind the calls is not given here.

What was measured:
Staphylococcus aureus [1] = experiment: Antibacterial activity against Staphylococcus aureus NRRL B 313 at 50 mg/ml after 24 hrs by agar diffusion test; assay type: functional; conditions: NRRL B 313, 24 h, read-out: DIZ
Summary of the method: (§1)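 Agar diffusion: bacteria grown 24 h at 37 °C on nutrient agar. Wells in the agar are filled with […] of compound solution in DMSO at various concentrations. The diameter of the clear zone around the application point is measured. Bracketed values give the lowest concentration (mg/ml) that produces a zone >11 mm. A first screen is run at 50 mg/ml.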

[2] = tested on: Mycobacterium tuberculosis; experiment: Ratio of ethambutol dihydrochloride MIC to compound MIC for Mycobacterium tuberculosis H37Rv; assay type: functional
HEK-293T = experiment: Cytotoxicity against human HEK293T cells after 72 hrs by MTT assay; assay type: cell-based
Summary of the method: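 293T cells in RPMI-1640 with 10% heat-inactivated FCS and 2 mM L-glutamine, 37 °C, 5% CO2. Cells seeded at 3.5 × 10⁵ cells/ml, grown 24 h, then exposed 72 h to DMSO-diluted compounds (final solvent ≤0.5%), ≥8 wells per concentration. MTT added 4 h, formazan dissolved in 5% HCOOH/2-propanol, absorbance read at 580 nm. IC50 obtained by sigmoidal nonlinear regression against untreated control.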

Acinetobacter johnsonii [3] = experiment: Antibacterial activity against Acinetobacter johnsonii ATCC 17909 at 50 mg/ml after 24 hrs by agar diffusion test; assay type: functional; conditions: ATCC 17909, 24 h, read-out: DIZ
Summary of the method: (§2)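 Agar diffusion: wells in agar filled with […] DMSO solution of compound at various concentrations; diameter of clear zone around application point measured. Bacteria grown 24 h at 37 °C on nutrient agar. Compounds first screened at 50 mg/ml; those active then tested at lower concentrations. Bracketed value = lowest concentration (mg/ml) giving zone >11 mm, reported only if activity retained at ≤1.25 mg/ml.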

[4] = Solubility of the compound in deionized water; assay type: physicochemical
Micrococcus luteus [5] = experiment: Antibacterial activity against Sarcina lutea ATCC 9341 at 50 mg/ml after 24 hrs by agar diffusion test; assay type: functional; conditions: ATCC 9341, 24 h, read-out: DIZ; summary of the method: as §1
[6] = Selectivity index, ratio of IC50 for human HEK293T cells to MIC for Mycobacterium tuberculosis H37Rv; assay type: functional, HEK-293T
Bacillus subtilis [7] = experiment: Antibacterial activity against Bacillus subtilis ATCC 6633 at 50 mg/ml after 24 hrs by agar diffusion test; assay type: functional; summary of the method: as §2
Bacillus cereus [8] = experiment: Antibacterial activity against Bacillus cereus ATCC 11778 at 50 mg/ml after 24 hrs by agar diffusion test; assay type: functional; conditions: ATCC 11778, 24 h, read-out: DIZ; summary of the method: as §2
Escherichia coli [9] = experiment: Antibacterial activity against Escherichia coli ATCC 8739 at 50 mg/ml after 24 hrs by agar diffusion test; assay type: functional; summary of the method: as §2
Priestia megaterium [10] = experiment: Antibacterial activity against Bacillus megaterium NRRL 1353895 at 50 mg/ml after 24 hrs by agar diffusion test; assay type: functional; conditions: NRRL 1353895, 24 h, read-out: DIZ; summary of the method: as §2
Penicillium chrysogenum [11] = experiment: Antifungal activity against Penicillium chrysogenum CECT 2802 at 50 mg/ml after 72 hrs by agar diffusion test; assay type: functional
Summary of the method: (§3)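 Agar diffusion: yeasts grown on yeast peptone dextrose agar and fungi on potato dextrose agar. Wells are filled with […] of compound solution in DMSO at various concentrations, and the clear-zone diameter is measured. Bracketed values give the lowest concentration (mg/ml) that produces a zone >11 mm. A first screen is run at 50 mg/ml.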

Candida tropicalis [12] = experiment: Antifungal activity against Candida tropicalis ATCC 20336 at 50 mg/ml after 72 hrs by agar diffusion test; assay type: functional; conditions: ATCC 20336, 72 h, read-out: DIZ; summary of the method: as §3
Saccharomyces cerevisiae [13] = experiment: Antifungal activity against Saccharomyces cerevisiae ATCC 9763 at 50 mg/ml after 72 hrs by agar diffusion test; assay type: functional; conditions: ATCC 9763, 72 h, read-out: DIZ; summary of the method: as §3
[14] = tested on: Mycobacterium tuberculosis; experiment: Antimycobacterial activity against Mycobacterium tuberculosis H37Rv after 45 days; assay type: functional
Summary of the method: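 Canetti proportion method. Compound in DMSO is added to Löwenstein–Jensen egg medium before coagulation (30 min, 85 °C), tested at three levels plus a lower one where needed. Tubes are inoculated with H37Rv at 10⁵ cells/ml and incubated 45 days at 37 °C. Colony counts versus drug-free control give percentage inhibition.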

Bacillus mycoides [15] = experiment: Antibacterial activity against Bacillus mycoides DSMZ 274 at 50 mg/ml after 24 hrs by agar diffusion test; assay type: functional; conditions: DSMZ 274, 24 h, read-out: DIZ; summary of the method: as §2
Bacillus [16] = experiment: Antibacterial activity against Bacillus idosus B 241 at 50 mg/ml after 24 hrs by agar diffusion test; assay type: functional; conditions: B 241, 24 h, read-out: DIZ; summary of the method: as §2
Micrococcus luteus [17] = experiment: Antibacterial activity against Micrococcus luteus ATCC 9631 at 50 mg/ml after 24 hrs by agar diffusion test; assay type: functional; conditions: ATCC 9631, 24 h, read-out: DIZ; summary of the method: as §2
Bacillus cereus [18] = experiment: Antibacterial activity against Bacillus cereus ATCC 11778 at 2 mg/ml after 24 hrs by agar diffusion test; assay type: functional, organism-based; summary of the method: as §2
Saccharomyces cerevisiae [19] = experiment: Antifungal activity against Saccharomyces cerevisiae ATCC 9763 assessed as concentration required to produce >11 mm of zone of inhibition after 72 hrs by agar diffusion test; assay type: functional; summary of the method: as §3
Bacillus subtilis [20] = experiment: Antibacterial activity against Bacillus subtilis ATCC 6633 at 2 mg/ml after 24 hrs by agar diffusion test; assay type: functional, organism-based; summary of the method: as §2
Bacillus mycoides [21] = experiment: Antibacterial activity against Bacillus mycoides DSMZ 274 at 2 mg/ml after 24 hrs by agar diffusion test; assay type: functional, organism-based; summary of the method: as §2
Acinetobacter johnsonii [22] = experiment: Antibacterial activity against Acinetobacter johnsonii ATCC 17909 at 2 mg/ml after 24 hrs by agar diffusion test; assay type: functional; summary of the method: as §2
Bacillus cereus [23] = experiment: Antibacterial activity against Bacillus cereus ATCC 11778 assessed as concentration required to produce >11 mm of zone of inhibition after 24 hrs by agar diffusion test; assay type: functional; summary of the method: as §2
Micrococcus luteus [24] = experiment: Antibacterial activity against Sarcina lutea ATCC 9341 at 2 mg/ml after 24 hrs by agar diffusion test; assay type: functional, organism-based; summary of the method: as §2
Acinetobacter johnsonii [25] = experiment: Antibacterial activity against Acinetobacter johnsonii ATCC 17909 assessed as concentration required to produce >11 mm of zone of inhibition after 24 hrs by agar diffusion test; assay type: functional; summary of the method: as §2
Bacillus [26] = experiment: Antibacterial activity against Bacillus idosus B 241 assessed as concentration required to produce >11 mm of zone of inhibition after 24 hrs by agar diffusion test; assay type: functional; summary of the method: as §2
Bacillus subtilis [27] = experiment: Antibacterial activity against Bacillus subtilis ATCC 6633 assessed as concentration required to produce >11 mm of zone of inhibition after 24 hrs by agar diffusion test; assay type: functional; summary of the method: as §2
Staphylococcus aureus [28] = experiment: Antibacterial activity against Staphylococcus aureus NRRL B 313 assessed as concentration required to produce >11 mm of zone of inhibition after 24 hrs by agar diffusion test; assay type: functional; summary of the method: as §1
Staphylococcus aureus [29] = experiment: Antibacterial activity against Staphylococcus aureus NRRL B 313 at 2 mg/ml after 24 hrs by agar diffusion test; assay type: functional, organism-based; summary of the method: as §1
Bacillus [30] = experiment: Antibacterial activity against Bacillus idosus B 241 at 2 mg/ml after 24 hrs by agar diffusion test; assay type: functional, organism-based; summary of the method: as §2
Candida tropicalis [31] = experiment: Antifungal activity against Candida tropicalis ATCC 20336 at 2 mg/ml after 72 hrs by agar diffusion test; assay type: functional, organism-based; summary of the method: as §3
Priestia megaterium [32] = experiment: Antibacterial activity against Bacillus megaterium NRRL 1353895 assessed as concentration required to produce >11 mm of zone of inhibition after 24 hrs by agar diffusion test; assay type: functional; summary of the method: as §2
Candida tropicalis [33] = experiment: Antifungal activity against Candida tropicalis ATCC 20336 assessed as concentration required to produce >11 mm of zone of inhibition after 72 hrs by agar diffusion test; assay type: functional; summary of the method: as §3
Escherichia coli [34] = experiment: Antibacterial activity against Escherichia coli ATCC 8739 at 2 mg/ml after 24 hrs by agar diffusion test; assay type: functional, organism-based; summary of the method: as §2
Bacillus mycoides [35] = experiment: Antibacterial activity against Bacillus mycoides DSMZ 274 assessed as concentration required to produce >11 mm of zone of inhibition after 24 hrs by agar diffusion test; assay type: functional; summary of the method: as §2
Micrococcus luteus [36] = experiment: Antibacterial activity against Micrococcus luteus ATCC 9631 at 2 mg/ml after 24 hrs by agar diffusion test; assay type: functional, organism-based; summary of the method: as §2
Saccharomyces cerevisiae [37] = experiment: Antifungal activity against Saccharomyces cerevisiae ATCC 9763 at 2 mg/ml after 72 hrs by agar diffusion test; assay type: functional, organism-based; summary of the method: as §3
Priestia megaterium [38] = experiment: Antibacterial activity against Bacillus megaterium NRRL 1353895 at 2 mg/ml after 24 hrs by agar diffusion test; assay type: functional, organism-based; summary of the method: as §2
Escherichia coli [39] = experiment: Antibacterial activity against Escherichia coli ATCC 8739 assessed as concentration required to produce >11 mm of zone of inhibition after 24 hrs by agar diffusion test; assay type: functional; summary of the method: as §2
Penicillium chrysogenum [40] = experiment: Antifungal activity against Penicillium chrysogenum CECT 2802 at 2 mg/ml after 72 hrs by agar diffusion test; assay type: functional, organism-based; summary of the method: as §3

CC[C@H](CO)NC(=O)c1ccccc1O
zone of inhibition at 50000 µg/mL (Staphylococcus aureus [1]): 11 mm | Ratio [2]: 5 | IC50 (HEK-293T): 257 µM | zone of inhibition at 50000 µg/mL (Acinetobacter johnsonii [3]): 13 mm | solubility [4]: 2000 µg/mL (≈ 9.56 mM) | zone of inhibition at 50000 µg/mL (Micrococcus luteus [5]): 13 mm | Selectivity Index [6]: 267.7 | diameter of the inhibition zone (DIZ) (Bacillus subtilis [7]): inactive | zone of inhibition at 50000 µg/mL (Bacillus cereus [8]): 11 mm | diameter of the inhibition zone (DIZ) (Escherichia coli [9]): inactive | zone of inhibition at 50000 µg/mL (Priestia megaterium [10]): 13 mm | diameter of the inhibition zone (DIZ) (Penicillium chrysogenum [11]): inactive | zone of inhibition at 50000 µg/mL (Candida tropicalis [12]): 13 mm | zone of inhibition at 50000 µg/mL (Saccharomyces cerevisiae [13]): 15 mm | MIC [14]: 0.96 µM (≈ 0.201 µg/mL) | zone of inhibition at 50000 µg/mL (Bacillus mycoides [15]): 12 mm | zone of inhibition at 50000 µg/mL (Bacillus [16]): 11 mm | zone of inhibition at 50000 µg/mL (Micrococcus luteus [17]): 11 mm

CC[C@H](CO)NCc1ccc2c(c1)Cc1ccccc1-2
zone of inhibition at 50000 µg/mL (Staphylococcus aureus [1]): 17 mm | diameter of the inhibition zone (DIZ) (Bacillus cereus [18]): inactive | Activity (Saccharomyces cerevisiae [19]): 1.25 mg/mL | diameter of the inhibition zone (DIZ) (Bacillus subtilis [20]): inactive | zone of inhibition at 50000 µg/mL (Acinetobacter johnsonii [3]): 17 mm | diameter of the inhibition zone (DIZ) (Bacillus mycoides [21]): inactive | diameter of the inhibition zone (DIZ) (Acinetobacter johnsonii [22]): inactive | zone of inhibition at 50000 µg/mL (Micrococcus luteus [5]): 18 mm | Activity (Bacillus cereus [23]): 1.25 mg/mL | diameter of the inhibition zone (DIZ) (Micrococcus luteus [24]): inactive | zone of inhibition at 50000 µg/mL (Bacillus subtilis [7]; ATCC 6633, 24 h, read-out: DIZ): 18 mm | zone of inhibition at 50000 µg/mL (Bacillus cereus [8]): 16 mm | Activity (Acinetobacter johnsonii [25]): 1.25 mg/mL | Activity (Bacillus [26]): 0.6 mg/mL | zone of inhibition at 50000 µg/mL (Escherichia coli [9]; ATCC 8739, 24 h, read-out: DIZ): 16 mm | zone of inhibition at 50000 µg/mL (Priestia megaterium [10]): 16 mm | Activity (Bacillus subtilis [27]): 1.25 mg/mL | Activity (Staphylococcus aureus [28]): 1.25 mg/mL | diameter of the inhibition zone (DIZ) (Staphylococcus aureus [29]): inactive | diameter of the inhibition zone (DIZ) (Bacillus [30]): inactive | zone of inhibition at 50000 µg/mL (Penicillium chrysogenum [11]; CECT 2802, 72 h, read-out: DIZ): 30 mm | zone of inhibition at 50000 µg/mL (Candida tropicalis [12]): 21 mm | diameter of the inhibition zone (DIZ) (Candida tropicalis [31]): inactive | Activity (Priestia megaterium [32]): 1.25 mg/mL | Activity (Candida tropicalis [33]): 0.06 mg/mL | diameter of the inhibition zone (DIZ) (Escherichia coli [34]): inactive | zone of inhibition at 50000 µg/mL (Saccharomyces cerevisiae [13]): 20 mm | Activity (Bacillus mycoides [35]): 1.25 mg/mL | diameter of the inhibition zone (DIZ) (Micrococcus luteus [36]): inactive | MIC [14]: 18.7 µM (≈ 5.01 µg/mL) | zone of inhibition at 50000 µg/mL (Bacillus mycoides [15]): 20 mm | zone of inhibition at 50000 µg/mL (Bacillus [16]): 17 mm | zone of inhibition at 50000 µg/mL (Micrococcus luteus [17]): 16 mm | diameter of the inhibition zone (DIZ) (Saccharomyces cerevisiae [37]): inactive | diameter of the inhibition zone (DIZ) (Priestia megaterium [38]): inactive | Activity (Escherichia coli [39]): 1.25 mg/mL | diameter of the inhibition zone (DIZ) (Penicillium chrysogenum [40]): inactive
